From ChEMBL document CHEMBL1128321, “Piperazinylalkyl heterocycles as potential antipsychotic agents” (J Med Chem, 1995)

Experiments:
[1] = tested on: Rattus norvegicus; assay: Percentage of animals failing to escape shock was measured, affording a rough index for nonspecific sedation at 5 mg/kg(ip)
[2] = target: T1, 5-hydroxytryptamine receptor 1A (Rattus norvegicus, UniProt P19327); assay: Binding affinity was determined against 5-hydroxytryptamine 1A receptor using […]
T1 sequence (P19327 whole entry): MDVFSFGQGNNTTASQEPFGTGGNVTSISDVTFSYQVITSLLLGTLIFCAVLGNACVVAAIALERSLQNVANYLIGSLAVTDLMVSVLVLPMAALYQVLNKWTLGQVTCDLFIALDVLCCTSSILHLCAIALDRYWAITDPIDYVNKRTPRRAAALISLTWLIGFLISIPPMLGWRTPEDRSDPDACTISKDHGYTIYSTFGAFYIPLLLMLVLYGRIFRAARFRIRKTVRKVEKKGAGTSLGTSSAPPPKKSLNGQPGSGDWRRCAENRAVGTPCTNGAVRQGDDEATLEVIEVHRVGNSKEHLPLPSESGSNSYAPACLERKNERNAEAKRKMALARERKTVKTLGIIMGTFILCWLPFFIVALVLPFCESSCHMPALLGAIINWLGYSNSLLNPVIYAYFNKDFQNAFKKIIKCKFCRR

[3] = tested on: Rattus norvegicus; assay: Conditioned avoidance response activity was determined by the ability to block the conditioned avoidance of a foot shock at 5 mg/kg(ip); format: functional
How it was run: (§1)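 Male Fischer 344 rats (300–500 g) trained on a discrete-trial single-lever task, pressing the lever to avoid an impending shock; block of responding read at time of peak effect. Escape loss = percent of animals failing to escape the shock; >20% escape loss with CAR inhibition taken as potential for sedation.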

[4] = Stability half-life at pH-2; format: physicochemical
How it was run: (§2)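 Half-life measured in solution at pH 2, about 3 × 10⁻³ M compound in citric acid–phosphate buffer at 22 °C.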

[5] = tested on: Rattus norvegicus; assay: Conditioned avoidance response activity was determined by the ability to block the conditioned avoidance of a foot shock at 15 mg/kg(ip); format: functional
How it was run: as §1

[6] = Stability half-life at pH-2; stable; format: physicochemical
How it was run: as §2

| Compound | Esc loss [1] [%] | Ki [2] [nM] | inhibition in vivo at 5 mg/kg [3] [%] | half-life [4] [h] | inhibition in vivo at 15 mg/kg [5] [%] | T1/2 [6] |
| --- | --- | --- | --- | --- | --- | --- |
| CC(C)Oc1ccccc1N1CCN(Cc2cc(C(=O)N3CCCCC3)cs2)CC1.Cl | 34 | 2.5 | 72 | – | – | – |
| CC(C)Oc1ccccc1N1CCN(CCc2ccc(C(=O)C(=O)N3CCOCC3)n2C)CC1.O=C(O)CCC(=O)O | 0 | 9.4 | 2 | 85 | – | – |
| COc1ccccc1N1CCN(Cc2ccc(CN3CCCCCC3=O)o2)CC1.O=C(O)CCC(=O)O | 11 | 27 | – | – | 93 | – |
| CCCCC(=O)N(C)Cc1ccc(CN2CCN(c3ccccc3OC)CC2)n1C.O=C(O)CCC(=O)O | 1 | 4.5 | 2 | – | – | – |
| CNC(=O)c1ccc(CN2CCN(c3ccccc3OC(C)C)CC2)n1C.O=C(O)CCC(=O)O | 0 | 57 | 15 | 72.4 | – | – |
| CC(C)Oc1ccccc1N1CCN(Cc2cc(CO)no2)CC1 | 1 | – | 29 | 57.7 | – | – |
| CC(C)Oc1ccccc1N1CCN(Cc2ccc(CN(C)C(=O)C(C)C)n2C)CC1.O=C(O)CCC(=O)O | 0 | 0.84 | 3 | 1.07 | – | – |
| CCCCS(=O)(=O)N(C)Cc1ccc(CN2CCN(c3ccccc3OC)CC2)n1C.O=C(O)CCC(=O)O | 1 | 7.1 | 7 | 3.7 | – | – |
| CC(C)Oc1ccccc1N1CCN(Cc2ccc(CCN3CCCCC3=O)n2C)CC1.Cl | 27 | – | 77 | < 0.217 | – | – |
| CCCCS(=O)(=O)N(C)Cc1ccc(CN2CCN(c3ccccc3OC(C)C)CC2)n1C.O=C(O)CCC(=O)O | 0 | 18 | 2 | 2.5 | – | – |
| COc1ccccc1N1CCN(Cc2ccc(CN(C(=O)C3CCCCC3)C(C)C)n2C)CC1.O=C(O)CCC(=O)O | 26 | 11 | 36 | – | – | – |
| CC(C)Oc1ccccc1N1CCN(Cc2ccc(C(=O)N3CCCCCC3)s2)CC1.Cl | 3 | 3.2 | 8 | – | – | – |
| COc1ccccc1N1CCN(Cc2ccc(CN(C(C)C)S(C)(=O)=O)n2C)CC1 | 0 | – | 1 | – | – | – |
| CC(C)Oc1ccccc1N1CCN(Cc2ccc(CN3CCCCC3=O)o2)CC1.O=C(O)CCC(=O)O | 0 | 21 | 46 | – | – | Stable |
| CC(C)Oc1ccccc1N1CCN(Cc2ccc(CN(C)S(C)(=O)=O)n2C)CC1.O=C(O)CCC(=O)O | 0 | – | 8 | 3.7 | – | – |
| COc1ccccc1N1CCN(Cc2ccc(CN(C(C)=O)C(C)C)n2C)CC1.O=C(O)CCC(=O)O | 0 | 16 | 8 | – | – | – |
| COc1ccccc1N1CCN(Cc2ccc(CN3C(=O)c4ccccc4C3=O)o2)CC1 | 0 | 1.9 | – | – | 3 | – |
| COc1ccccc1N1CCN(Cc2ccc(CNC(C)=O)n2C)CC1.O=C(O)CCC(=O)O | 3 | – | 14 | – | – | – |
| CC(C)Oc1ccccc1N1CCN(CC2CC(CN3CCCCC3=O)=NO2)CC1 (stereo unspecified) | 20 | 10 | 69 | – | – | – |
| Cl.O=C(c1ccc(CN2CCN(c3cccc4ccoc34)CC2)s1)N1CCCCC1 | 0 | 0.63 | 3 | – | – | – |
| CC(C)Oc1ccccc1N1CCN(Cc2ccc(C(=O)N3CCCCC3)n2C)CC1.Cl | 5 | – | – | – | 56 | – |
| CC(C)Oc1ccccc1N1CCN(Cc2ccc(CN3CCCCCC3=O)o2)CC1.O=C(O)CCC(=O)O | 1 | 51 | – | 10.5 | 83 | – |
| COc1ccccc1N1CCN(Cc2ccc(CN3CCCCC3=O)o2)CC1.O=C(O)CCC(=O)O | 0 | 38 | – | – | 10 | – |
| CC(=O)N(C)Cc1ccc(CN2CCN(c3ccccc3OC(C)C)CC2)n1C.O=C(O)CCC(=O)O | 2 | 12 | 63 | 1.17 | – | – |
| CC(C)Oc1ccccc1N1CCN(CC2CC(CO)=NO2)CC1 (stereo unspecified) | 26 | 120 | 96 | 60.9 | – | – |

| Compound | Esc loss [1] [%] | Ki [2] [nM] | inhibition in vivo at 5 mg/kg [3] [%] | half-life [4] [h] | inhibition in vivo at 15 mg/kg [5] [%] | T1/2 [6] |
| --- | --- | --- | --- | --- | --- | --- |
| CC(C)Oc1ccccc1N1CCN(Cc2ccc(CN3CCCCC3=O)s2)CC1.Cl | 3 | 3.1 | 58 | – | – | – |
| O=C(O)CCC(=O)O.O=C1CCCCN1Cc1ccc(CN2CCN(c3cccc4ccoc34)CC2)s1 | 5 | 0.07 | 63 | – | – | – |
| CC(C)Oc1ccccc1N1CCN(CCc2ccc(CN3CCCCC3=O)n2C)CC1.O=C(O)CCC(=O)O | 19 | 1.5 | 82 | – | – | Stable |
| CC(C)Oc1ccccc1N1CCN(Cc2ccc(CN(C(=O)C(C)C)C(C)C)n2C)CC1.O=C(O)CCC(=O)O | 0 | 1.9 | 0 | – | – | – |
| COc1ccccc1N1CCN(Cc2ccc(CN(C)S(=O)(=O)C(C)C)n2C)CC1.O=C(O)CCC(=O)O | 0 | 39 | 6 | 2.17 | – | – |
| CC(C)NC(=O)c1ccc(CN2CCN(c3ccccc3OC(C)C)CC2)n1C.O=C(O)CCC(=O)O | 0 | 48 | 1 | 382 | – | – |
| COc1ccccc1N1CCN(CCc2ccc(C(=O)C(=O)N3CCCCC3)n2C)CC1.O=C(O)CCC(=O)O | 26 | 25 | 45 | – | – | – |
| CC(C)Oc1ccccc1N1CCN(Cc2ccc(C(=O)N3CCCCC3)s2)CC1.O=C(O)CCC(=O)O | 18 | 4.2 | 56 | – | – | – |
| CC(C)Oc1ccccc1N1CCN(Cc2cccc(CN3CCCCC3=O)n2)CC1.Cl | 15 | 829 | 85 | 70.3 | – | – |
| COc1ccccc1N1CCN(Cc2ccc(CN(Cc3ccccc3)C(=O)c3ccccc3)n2C)CC1.O=C(O)CCC(=O)O | 0 | – | 8 | – | – | – |
| CC(C)Oc1ccccc1N1CCN(Cc2cccc(C(=O)N3CCCCC3)c2)CC1 [MAZAPERTINE] | – | – | 98 | – | – | – |
| COc1ccccc1N1CCN(Cc2ccc(CN(C)C(C)=O)n2C)CC1.O=C(O)CCC(=O)O | 2 | 39 | 52 | – | – | – |
| CC(C)Oc1ccccc1N1CCN(Cc2ccc(CN(C)S(=O)(=O)C(C)C)n2C)CC1.O=C(O)CCC(=O)O | 0 | 5.7 | – | – | 0 | – |
| CC(C)Oc1ccccc1N1CCN(CCc2ccc(C(=O)C(=O)N3CCCCC3)n2C)CC1.O=C(O)CCC(=O)O | 1 | 2.3 | 16 | – | – | Stable |
| CC(C)Oc1ccccc1N1CCN(CCc2ccc(C(=O)C(=O)N3CCCCCC3)n2C)CC1.O=C(O)CCC(=O)O | 0 | 12 | 1 | – | – | Stable |
| CNC(=O)c1ccc(CN2CCN(c3ccccc3OC)CC2)n1C.O=C(O)CCC(=O)O | 0 | 248 | 22 | – | – | Stable |
| COc1ccccc1N1CCN(Cc2ccc(CN(Cc3ccccc3)C(C)=O)n2C)CC1.O=C(O)CCC(=O)O | 0 | – | 3 | – | – | – |
| CC(C)Oc1ccccc1N1CCN(Cc2ccc(CN(C(=O)C3CCCCC3)C(C)C)n2C)CC1.O=C(O)CCC(=O)O | 0 | 4.7 | 13 | – | – | – |
| CC(C)Oc1ccccc1N1CCN(Cc2cc(CN3CCCCC3=O)no2)CC1.Cl | 0 | 94 | 0 | 18.3 | – | – |
| CCCN(Cc1ccc(CN2CCN(c3ccccc3OC)CC2)n1C)S(=O)(=O)c1ccccc1 | 0 | – | – | – | 0 | – |
| COc1ccccc1N1CCN(Cc2ccc(CN(C)S(C)(=O)=O)n2C)CC1.O=C(O)CCC(=O)O | 4 | 11 | 23 | 2.87 | – | – |
| CC(C)Oc1ccccc1N1CCN(Cc2cc(C(=O)N3CCCCCC3)cs2)CC1.Cl | 4 | 0.41 | 45 | – | – | – |
| CCCCC(=O)N(C)Cc1ccc(CN2CCN(c3ccccc3OC(C)C)CC2)n1C.O=C(O)CCC(=O)O | 0 | 0.25 | 4 | – | – | – |
| COc1ccccc1N1CCN(CCc2ccc(CN3CCCCC3=O)n2C)CC1.O=C(O)CCC(=O)O | 4 | 1.4 | 23 | – | – | Stable |
| COc1ccccc1N1CCN(Cc2ccc(CCN3CCCCC3=O)n2C)CC1.Cl | 9 | – | 75 | < 0.117 | – | – |
